Assay results as given in ChEMBL document CHEMBL4118144, “Design, Synthesis, and Testing of Potent, Selective Hepsin Inhibitors via Application of an Automated Closed-Loop Optimization Platform” (J Med Chem, 2018).
In brackets after ≈: the same amount, converted by molar mass. Activity calls are given as the source filed them. The calls are words filed in the database; no cut-off is given here.

How the values were obtained:
[1] = Half life in human liver microsomes at 3 uM preincubated for 5 mins followed by NADPH addition by LC-MS/MS analysis; type: ADME, microsome
[2] = Kinetic solubility of the compound in PBS at pH 7.4 at 6.75 to 200 uM after 90 mins by UV absorbance based assay; type: physicochemical; details: read-out: Kinetic_solubility
Serine protease hepsin [3] = target: Serine protease hepsin (Homo sapiens, UniProt P05981, D161E/R162K); assay: Inhibition of recombinant C-terminal His10-tagged human Hepsin (R45 to […] residues) D161E/ R162K double mutant expressed in mouse NS0 cells using Boc-QRR-AMC as substrate after 15 mins by manual fluorescence assay
HepG2 = assay: Cytotoxicity against human HepG2 cells assessed as reduction in cell viability after 48 hrs by CellTiter-Blue/CytoTox-ONE-based assay; details: HepG2, 48 h
How it was run: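 Human Hep-G2 cells were exposed to compound at concentrations up to 10 µM. The value is reported as viable-50 (µM), the concentration at which 50% of cells remain viable.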

Serine protease hepsin [4] = target: Serine protease hepsin (Homo sapiens, UniProt P05981); assay: Inhibition of hepsin-mediated conversion of Pro-HGF into active form in human Hs578T cells assessed as decrease in MET phosphorylation at 1 to 10 uM preincubated for 30 mins followed by recombinant human pro-HGF addition measured after 30 mins by immunoblot method; type: cell-based
Chain of Serine protease hepsin (Homo sapiens, UniProt P05981) (P05981 1-162 limits assumed): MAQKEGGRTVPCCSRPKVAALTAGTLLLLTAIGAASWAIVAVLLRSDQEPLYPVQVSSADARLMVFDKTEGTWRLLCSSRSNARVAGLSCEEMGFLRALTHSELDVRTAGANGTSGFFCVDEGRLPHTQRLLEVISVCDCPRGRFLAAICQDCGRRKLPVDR
Chain of Serine protease hepsin (Homo sapiens, UniProt P05981) (P05981 163-417 limits assumed): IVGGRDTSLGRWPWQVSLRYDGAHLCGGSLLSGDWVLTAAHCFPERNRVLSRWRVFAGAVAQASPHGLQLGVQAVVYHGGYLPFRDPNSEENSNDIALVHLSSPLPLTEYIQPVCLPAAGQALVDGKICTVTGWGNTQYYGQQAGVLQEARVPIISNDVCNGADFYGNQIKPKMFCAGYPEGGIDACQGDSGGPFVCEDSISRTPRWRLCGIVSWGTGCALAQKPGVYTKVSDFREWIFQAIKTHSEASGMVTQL
How it was run: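 Hs578T or HCC1937 breast cells incubated with DMSO or inhibitor, then 50 ng/mL recombinant human Pro-HGF added; MET pathway activation (phospho-MET) assessed by immunoblotting.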

[5] = target: Prothrombin (Homo sapiens) (UniProt P00734); assay: Inhibition of human thrombin using Z-Gly-Pro-Arg-AMC as substrate at 1 uM after 60 mins by fluorescence spectrophotometric method relative to control
How it was run: (§1)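 Panel of ten serine proteases; percent inhibition read at compound concentrations of 1 µM and 10 µM, each value the mean of 2 experiments.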

[6] = target: T1, Cathepsin G (Homo sapiens) (UniProt P08311); assay: Inhibition of human cathepsin G using Suc-Ala-Ala-Pro-Phe-AMC as substrate at 10 uM after 30 mins by fluorescence spectrophotometric method relative to control; how it was run: as §1
T1 sequence (whole entry): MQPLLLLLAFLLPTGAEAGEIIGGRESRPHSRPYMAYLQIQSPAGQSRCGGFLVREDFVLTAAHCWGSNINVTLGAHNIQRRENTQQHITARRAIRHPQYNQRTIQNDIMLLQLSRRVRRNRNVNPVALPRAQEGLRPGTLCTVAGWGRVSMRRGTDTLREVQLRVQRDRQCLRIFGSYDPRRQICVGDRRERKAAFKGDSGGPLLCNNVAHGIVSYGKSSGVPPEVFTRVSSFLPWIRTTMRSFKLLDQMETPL

[7] = target: Dipeptidyl peptidase 4 (Homo sapiens) (UniProt P27487); assay: Inhibition of recombinant full length human dipeptidyl peptidase 4 using GP-AMC as substrate at 1 uM after 10 mins by fluorescence spectrophotometric method relative to control; how it was run: as §1
Chain of Dipeptidyl peptidase 4 (Homo sapiens) (P27487 whole entry, looked up): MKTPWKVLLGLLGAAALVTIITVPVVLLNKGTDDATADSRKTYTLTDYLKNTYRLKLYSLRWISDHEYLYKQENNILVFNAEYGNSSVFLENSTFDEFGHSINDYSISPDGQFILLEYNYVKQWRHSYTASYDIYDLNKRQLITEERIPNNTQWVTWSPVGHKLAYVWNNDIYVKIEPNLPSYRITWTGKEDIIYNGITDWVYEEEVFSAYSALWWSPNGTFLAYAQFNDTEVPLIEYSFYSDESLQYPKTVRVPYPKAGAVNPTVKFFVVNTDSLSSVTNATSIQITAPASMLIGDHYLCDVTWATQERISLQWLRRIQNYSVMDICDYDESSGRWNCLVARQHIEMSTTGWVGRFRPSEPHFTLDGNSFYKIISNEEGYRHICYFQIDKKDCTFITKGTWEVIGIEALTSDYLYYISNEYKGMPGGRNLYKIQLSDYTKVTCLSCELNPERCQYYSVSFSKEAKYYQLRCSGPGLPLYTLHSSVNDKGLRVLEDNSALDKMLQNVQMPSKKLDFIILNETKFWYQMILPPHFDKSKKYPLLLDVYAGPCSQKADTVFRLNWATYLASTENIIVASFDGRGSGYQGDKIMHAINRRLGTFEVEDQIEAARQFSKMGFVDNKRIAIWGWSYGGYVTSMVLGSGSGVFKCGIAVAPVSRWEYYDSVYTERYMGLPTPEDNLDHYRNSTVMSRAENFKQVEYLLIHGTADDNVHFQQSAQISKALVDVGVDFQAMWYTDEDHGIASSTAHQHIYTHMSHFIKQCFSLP

[8] = target: Dipeptidyl peptidase 4 (Homo sapiens) (UniProt P27487); assay: Inhibition of recombinant full length human dipeptidyl peptidase 4 using GP-AMC as substrate at 10 uM after 10 mins by fluorescence spectrophotometric method relative to control; how it was run: as §1
Tryptase (Homo sapiens) = Tryptase (Homo sapiens) (UniProt Q9BZJ3+Q15661+Q9NRR2); assay: Inhibition of recombinant full length human tryptase usingZ-Gly-Pro-Arg-AMC as substrate at 10 uM after 60 mins by fluorescence spectrophotometric method relative to control; type: protein assay; how it was run: as §1
Trypsin (Homo sapiens) = Trypsin (Homo sapiens) (UniProt P07477+P07478+P35030); assay: Inhibition of human trypsin using Z-Gly-Pro-Arg-AMC as substrate at 10 uM after 60 mins by fluorescence spectrophotometric method relative to control; type: protein assay; how it was run: as §1
[9] = target: Plasma kallikrein (Homo sapiens) (UniProt P03952); assay: Inhibition of human plasma kallikrein using H-D-Pro-Phe-Arg-pNA as substrate at 10 uM after 30 mins by spectrophotometric method relative to control; how it was run: as §1
Chain of Plasma kallikrein (Homo sapiens) (P03952 20-390 limits assumed): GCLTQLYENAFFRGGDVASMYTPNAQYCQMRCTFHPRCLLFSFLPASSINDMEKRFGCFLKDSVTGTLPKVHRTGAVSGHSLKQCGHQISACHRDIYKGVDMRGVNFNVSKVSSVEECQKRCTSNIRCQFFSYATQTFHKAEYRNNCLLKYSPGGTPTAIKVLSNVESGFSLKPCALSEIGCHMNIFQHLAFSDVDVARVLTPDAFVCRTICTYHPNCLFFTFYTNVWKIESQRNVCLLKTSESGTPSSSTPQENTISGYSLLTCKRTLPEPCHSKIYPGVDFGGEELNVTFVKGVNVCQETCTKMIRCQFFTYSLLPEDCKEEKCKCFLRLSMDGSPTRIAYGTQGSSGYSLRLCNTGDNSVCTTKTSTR
Chain of Plasma kallikrein (Homo sapiens) (P03952 391-638 limits assumed): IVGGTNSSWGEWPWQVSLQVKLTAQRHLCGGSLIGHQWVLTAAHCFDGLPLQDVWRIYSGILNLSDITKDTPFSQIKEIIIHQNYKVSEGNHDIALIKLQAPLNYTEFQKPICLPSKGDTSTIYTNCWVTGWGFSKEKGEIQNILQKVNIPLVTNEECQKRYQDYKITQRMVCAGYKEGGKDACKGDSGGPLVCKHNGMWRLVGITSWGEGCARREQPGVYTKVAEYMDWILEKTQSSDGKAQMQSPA

[10] = target: T2, Neutrophil elastase (Homo sapiens) (UniProt P08246); assay: Inhibition of human ELA2 using N-MeOSuc-Ala-Ala-Pro-Val-pNA as substrate at 1 uM after 60 mins by spectrophotometric method relative to control; how it was run: as §1
T2 sequence (whole entry): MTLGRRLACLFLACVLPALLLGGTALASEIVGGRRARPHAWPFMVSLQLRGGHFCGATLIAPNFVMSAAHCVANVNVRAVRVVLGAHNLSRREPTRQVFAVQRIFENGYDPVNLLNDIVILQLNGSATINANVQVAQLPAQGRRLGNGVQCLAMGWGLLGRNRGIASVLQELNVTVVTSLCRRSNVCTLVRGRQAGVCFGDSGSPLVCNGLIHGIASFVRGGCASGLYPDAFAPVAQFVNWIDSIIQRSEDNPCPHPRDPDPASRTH

[11] = target: T2, Neutrophil elastase (Homo sapiens); assay: Inhibition of human ELA2 using N-MeOSuc-Ala-Ala-Pro-Val-pNA as substrate at 10 uM after 60 mins by spectrophotometric method relative to control; how it was run: as §1
[12] = target: Coagulation factor X (Homo sapiens) (UniProt P00742); assay: Inhibition of factor 10a (unknown origin) at 1 uM after 15 mins by fluorescence assay relative to control; how it was run: as §1
Chain of Coagulation factor X (Homo sapiens) (P00742 41-179 limits assumed): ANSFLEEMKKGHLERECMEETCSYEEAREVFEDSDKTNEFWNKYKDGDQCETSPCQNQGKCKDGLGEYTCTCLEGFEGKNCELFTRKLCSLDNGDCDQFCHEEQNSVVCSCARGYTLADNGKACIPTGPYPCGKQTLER
Chain of Coagulation factor X (Homo sapiens) (P00742 235-488 limits assumed): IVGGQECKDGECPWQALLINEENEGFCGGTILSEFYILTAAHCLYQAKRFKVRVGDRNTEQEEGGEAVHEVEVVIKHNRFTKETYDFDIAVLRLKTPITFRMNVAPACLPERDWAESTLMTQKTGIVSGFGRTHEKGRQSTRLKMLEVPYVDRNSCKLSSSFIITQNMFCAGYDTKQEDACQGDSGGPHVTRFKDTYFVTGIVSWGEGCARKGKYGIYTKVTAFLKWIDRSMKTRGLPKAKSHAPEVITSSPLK

[13] = target: T3, Hepatocyte growth factor activator serine protease (Homo sapiens) (UniProt Q04756); assay: Inhibition of C-terminal 10-His tagged recombinant human HGFA (Gln36 to Ser655 residues) expressed in mouse […] cells 1 uM after 15 mins by fluorescence assay relative to control; type: cell-based
T3 sequence (whole entry): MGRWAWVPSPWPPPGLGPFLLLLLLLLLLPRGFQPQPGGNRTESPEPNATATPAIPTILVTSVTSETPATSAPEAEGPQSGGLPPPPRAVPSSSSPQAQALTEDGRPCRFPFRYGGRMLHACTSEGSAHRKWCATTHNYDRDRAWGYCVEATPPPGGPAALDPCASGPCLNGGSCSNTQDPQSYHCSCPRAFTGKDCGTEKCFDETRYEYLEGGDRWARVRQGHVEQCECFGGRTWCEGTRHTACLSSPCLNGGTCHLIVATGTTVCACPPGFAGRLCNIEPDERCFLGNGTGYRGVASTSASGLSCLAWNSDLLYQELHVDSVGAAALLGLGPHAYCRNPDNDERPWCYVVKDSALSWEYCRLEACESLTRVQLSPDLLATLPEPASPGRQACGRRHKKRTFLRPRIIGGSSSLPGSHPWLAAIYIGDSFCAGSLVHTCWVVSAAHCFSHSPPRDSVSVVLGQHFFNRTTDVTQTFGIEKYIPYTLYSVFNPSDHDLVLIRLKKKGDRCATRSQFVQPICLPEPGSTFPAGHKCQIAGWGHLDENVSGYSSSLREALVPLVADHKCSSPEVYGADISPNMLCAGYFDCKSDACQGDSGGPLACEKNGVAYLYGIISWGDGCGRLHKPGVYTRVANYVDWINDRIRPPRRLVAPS

## Cc1ccc(S(=O)(=O)N[C@@H](C(=O)Nc2ccc(C(=N)N)cc2)C2CCCCC2)cc1
[1]
  half-life at 3 µM: 89 min
[2]
  solubility kinetic at 1.5 h: > 200 µM
Serine protease hepsin [3]
  IC50: 38 to 70 nM
HepG2
  IC50: > 10 µM
Serine protease hepsin [4]
  inhibition: Active
[5]
  inhibition: 11%
[6]
  inhibition: < 10%
[7]
  inhibition: < 10%
[8]
  inhibition: < 10%
Tryptase (Homo sapiens)
  inhibition: 98%
Trypsin (Homo sapiens)
  inhibition: 96%
[9]
  inhibition: 29%
[10]
  inhibition: < 10%
[11]
  inhibition: < 10%
[12]
  inhibition: < 10%
[13]
  inhibition: 18%

## Cc1ccc(S(=O)(=O)N[C@@H](C(=O)Nc2ccc(C(=N)N)cc2)c2ccccc2)cc1
[1]
  half-life at 3 µM: 53 min
[2]
  solubility kinetic at 1.5 h: > 200 µM
Serine protease hepsin [3]
  IC50: 22 nM
HepG2
  IC50: > 10 µM
Serine protease hepsin [4]
  inhibition: Active
[5]
  inhibition: < 10%
[6]
  inhibition: < 10%
[7]
  inhibition: < 10%
[8]
  inhibition: < 10%
Tryptase (Homo sapiens)
  inhibition: 80%
Trypsin (Homo sapiens)
  inhibition: 93%
[9]
  inhibition: 85%
[10]
  inhibition: < 10%
[11]
  inhibition: < 10%
[12]
  inhibition: < 10%
[13]
  inhibition: 16%

## N=C(N)c1ccc(NC(=O)[C@H](NS(=O)(=O)c2ccc(F)cc2)C2CCCCC2)cc1
[1]
  half-life at 3 µM: 16 min
[2]
  solubility kinetic at 1.5 h: 200 µM (≈ 86.5 µg/mL)
Serine protease hepsin [3]
  IC50: 190 nM
HepG2
  IC50: > 10 µM
Serine protease hepsin [4]
  inhibition: Active
[5]
  inhibition: < 10%
[6]
  inhibition: < 10%
[7]
  inhibition: < 10%
[8]
  inhibition: < 10%
Tryptase (Homo sapiens)
  inhibition: 91%
Trypsin (Homo sapiens)
  inhibition: 97%
[9]
  inhibition: 34%
[10]
  inhibition: < 10%
[11]
  inhibition: < 10%
[12]
  inhibition: < 10%
[13]
  inhibition: 10%
